Data set [1] deals with West Nile virus. In words: Antiviral activity against West Nile virus infected in human HuH7 cells after 3 days by virus yield reduction assay. It is filed as functional, organism-based. As to conditions: Huh-7, 72 h.
Data set [2] is described as follows: Retention time of compound by RP-HPLC analysis. It is filed as physicochemical.
The target of data set [3] is Prothrombin (Homo sapiens) (UniProt P00734). The data set is described as follows: Inhibition of thrombin (unknown origin) using Boc-Val-Pro-Arg-AMC as substrate at 25 uM preincubated with protein for 15 mins followed by substrate addition measured for 10 mins by continuous fluorimetric assay relative to control.
The test system of data set [4] is dengue virus type 2. In words: Antiviral activity against Dengue virus serotype-2 infected in African green monkey Vero cells after 7 days by virus yield reduction assay. Format: functional, organism-based.
Data set [5] can be described thus: Inhibition of West Nile virus NS2B-NS3 protease using 2-Abz-Gly-Leu-Lys-Arg-Gly-Gly-[…]-Tyr-NH2 as substrate preincubated with protein for 15 mins followed by substrate addition measured for 15 mins by FRET assay. The method, boiled down: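 WNV NS2B-NS3 linked construct at 75 nM (40 nM in one case) in pH 9 Tris buffer, preincubated 15 min with eight inhibitor concentrations (ranges 0–1 up to 0–50 μM). Substrate was 50 μM, with FRET readout over 15 min. IC50 was fitted from triplicates.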

For the next data set, the target named is Trypsin (Homo sapiens) (UniProt P07477+P07478+P35030). The data set is described as follows: Inhibition of trypsin (unknown origin) using Boc-Val-Pro-Arg-AMC as substrate at 25 uM preincubated with protein for 15 mins followed by substrate addition by continuous fluorimetric assay relative to control.
A short description of data set [6]: Selectivity index, ratio of CC50 for African green monkey Vero cells to EC50 for Dengue virus serotype-2 infected in African green monkey Vero cells. It is filed as toxicity, cell-based. The settings on record: read-out: Ratio CC50/EC50.
Data set [7] can be described thus: Cytotoxicity against human HuH7 cells infected with Dengue virus serotype-2 assessed as cell viability after 48 hrs by Cell-Titer-Glo luminescent viability assay. Format: cell-based, Huh-7. In short, it runs like this: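 Huh-7 cells (10^4/well) were seeded in DMEM + 10% FBS overnight, then infected with WT DENV-2 (MOI 1) in the presence of compound, triplicate per concentration. After 48 h at 37 °C, medium was replaced with fresh DMEM and viability was read by CellTiter-Glo luminescence. CC50 was determined.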

A short description of data set [8]: Inhibition of Dengue virus serotype-2 NS2B-NS3 protease using 2-Abz-Nle-Lys-Arg-Arg-Ser-(3-NO2)-Tyr-NH2 as substrate preincubated with protein for 15 mins followed by substrate addition measured for 15 mins by FRET assay. Further details: species or system dengue virus type 2. In short, it runs like this: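 DENV-2 NS2B-NS3 linked construct at 30 nM (15 nM in some cases), same pH 9 Tris buffer, 15 min preincubation and FRET read-out. Eight inhibitor concentrations spanned 0–1, 0–2, 0–6 or 0–50 μM, with substrate at 50 μM. IC50 was fitted from triplicates.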

A short description of data set [9]: Cytotoxicity against human HuH7 cells infected with West Nile virus assessed as cell viability after 48 hrs by Cell-Titer-Glo luminescent viability assay. It is filed as cell-based, Huh-7. The method, boiled down: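 Huh-7 cells (10^4/well, DMEM + 10% FBS, overnight) were infected with WT WNV (MOI 0.1) alongside compound, each concentration in triplicate. After 48 h at 37 °C, fresh DMEM was added and viability was measured by CellTiter-Glo luminescence. CC50 was determined.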

Data set [10] deals with West Nile virus. The data set is described as follows: Inhibition of West Nile virus NS2B-NS3 protease using 2-Abz-Gly-Leu-Lys-Arg-Gly-Gly-[…]-Tyr-NH2 as substrate at 50 uM preincubated with protein for 15 mins followed by substrate addition measured for 15 mins by FRET assay. The method, boiled down: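 Linked WNV NS2B-NS3 protease (150 nM) was preincubated 15 min with inhibitor (50 μM final) in 50 mM Tris-HCl pH 9, 10% ethylene glycol, 0.0016% Brij 58. […] Percent inhibition was taken from the slope relative to the no-inhibitor control, in triplicate.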

Data set [11] relates to West Nile virus. In words: Competitive inhibition of West Nile virus NS2B-NS3 protease in presence of aprotinin by fluorescence displacement assay based Cheng-Prusoff plot.
Data set [12] has as its system West Nile virus. In words: Inhibition of West Nile virus NS2B-NS3 protease at 0 to 48 uM incubated for 1 hr by tryptophan quenching assay.
For data set [13], the system named is dengue virus type 2. In words: Competitive inhibition of Dengue virus serotype-2 NS2B-NS3 protease in presence of aprotinin by fluorescence displacement assay based Cheng-Prusoff plot.
The subject of data set [14] is dengue virus type 2. In words: Inhibition of Dengue virus serotype-2 NS2B-NS3 protease at 0 to 48 uM incubated for 1 hr by tryptophan quenching assay.
Data set [15] can be described thus: Half life in Sprague-Dawley rat liver microsomes incubated for 30 mins by UV-HPLC method. It is filed as ADME. In short, it runs like this:
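Pooled male rat liver microsomes (0.2 mg/mL protein) with NADPH (10 mM) in DPBS were preincubated 15 min at 37 °C. Compound (100 μM) was added and incubated at 37 °C; aliquots were taken at 0, 2, 5, 10, 20 and 30 min. Samples were quenched with equal-volume acetonitrile, chilled and centrifuged, and parent remaining was quantified by RP-HPLC UV against reference peak areas. Testosterone served as positive control.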
A general note: Microsomes from liver hold many membrane-bound enzymes, among them those of drug oxidation.

A short description of data set [16]: Permeability of compound assessed as compound mass retention after 5 hrs by PAMPA. Format: ADME. In short, it runs like this:
(§1)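 Precoated PAMPA plates were equilibrated 1 h at room temperature. Donor wells received 200 μM compound in PBS, in triplicate, and acceptor wells received PBS. After 5 h at room temperature, donor and acceptor concentrations were quantified by RP-HPLC UV at 254 nm against six-point calibration curves (10–200 μM). Pe and mass retention were calculated by literature formulas.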

The nature of data set [17]: Selectivity index, ratio of CC50 for human HuH7 cells to EC50 for West Nile virus infected in human HuH7 cells. As to conditions: read-out: Ratio CC50/EC50. It is filed as toxicity, cell-based, Huh-7. In short, it runs like this: (§2)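 Huh-7 cells (10^4/well) in DMEM + 10% FBS, overnight at 37 °C, then infected with WNV (MOI 0.1) plus compound, triplicate, 48 h. Pooled supernatant plaque-titrated on Vero E6 (10^-2 to 10^-7, 3 days, crystal violet), giving EC50 by nonlinear fit. Viability of the same infected cells by CellTiter-Glo luminescence gave CC50. Reference inhibitor also assayed.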

Data set [18] deals with dengue virus type 2. The data set is described as follows: Potency index, ratio of EC50 for relative to Bz-Lys-Arg-Phg-NH2 to EC50 for test compound for antiviral activity against Dengue virus serotype-2 infected in African green monkey Vero cells after 7 days by virus yield reduction assay. Format: functional. The method, boiled down: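 Huh-7 cells (10^4/well) in DMEM + 10% FBS, held overnight at 37 °C, then infected with DENV-2 (MOI 1) with nontoxic compound concentrations. Each concentration in triplicate, 48 h at 37 °C, then supernatants pooled. Titres by plaque assay on Vero E6 (10^-1 to 10^-6 dilutions, 1 h adsorption, 7 days, formaldehyde fix, crystal violet, plaque count). EC50 from nonlinear dose-response fit; reference inhibitor also assayed.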

A short description of data set [19]: Permeability of compound after 5 hrs by PAMPA. As to conditions: read-out: permeability. It is filed as ADME. In short, it runs like this: as §1
On the technique in general: In PAMPA a lipid-coated filter parts donor from acceptor wells.

For data set [20], the system named is West Nile virus. The data set is described as follows: Potency index, ratio of EC50 for relative to Bz-Lys-Arg-Phg-NH2 to EC50 for test compound for antiviral activity against West Nile virus infected in human HuH7 cells after 3 days by virus yield reduction assay. Format: functional, Huh-7. The method, boiled down:
as §2

In data set [21] the test system is dengue virus type 2. In words: Inhibition of Dengue virus serotype-2 NS2B-NS3 protease using 2-Abz-Nle-Lys-Arg-Arg-Ser-(3-NO2)-Tyr-NH2 as substrate at 50 uM preincubated with protein for 15 mins followed by substrate addition measured for 15 mins by FRET assay.
Data set [22] deals with West Nile virus. In words: Inhibition of West Nile virus NS2B-NS3 protease using 2-Abz-Gly-Leu-Lys-Arg-GlyGly-[…]-Tyr-NH2 as substrate preincubated with protein for 15 mins followed by substrate addition measured for 15 mins by FRET assay relative to Bz-Lys-Arg-Phg-NH2.
For data set [23], the system named is dengue virus type 2. In words: Inhibition of Dengue virus serotype-2 NS2B-NS3 protease using 2-Abz-Nle-Lys-Arg-Arg-Ser-(3-NO2)-Tyr-NH2 as substrate preincubated with protein for 15 mins followed by substrate addition measured for 15 mins by FRET assay relative to Bz-Lys-Arg-Phg-NH2.

Calls of active or inactive are those of the source. The rule behind the calls is not given here.

This note sets out measurements from ChEMBL document CHEMBL3739314, “Discovery of Nanomolar Dengue and West Nile Virus Protease Inhibitors Containing a 4-Benzyloxyphenylglycine Residue” (J Med Chem, 2015).

For orientation: EC50 means the concentration needed to bring the measured effect to its halfway point. The inhibition is the drop in the measured response relative to a control, in per cent. One may read the IC50 as the point on the concentration scale where inhibition reaches its midpoint. One may read the CC50 as the concentration that lowers cell viability or growth by half. As a reminder, the Ki is the equilibrium dissociation constant of an inhibitor or competing ligand from its target. By half-life is commonly meant how long it takes for the measured level to halve.

As to `N=C(N)NCCC[C@H](NC(=O)c1cccs1)C(=O)N[C@@H](CCCCN)C(=O)N[C@@H](C(N)=O)c1ccc(OCc2ccc(Cl)c(Cl)c2)cc1`, the figures for the EC50 in the data set with West Nile virus [1] and in the data set on dengue virus type 2 [4] were 23300 nM and 4060 nM, respectively. The molecule further showed a Retention_time in data set [2] of 3.22 min. Moreover, the inhibition entry (in data set [3]; at Trypsin (Homo sapiens)) was “inactive” in each case. Besides, the half-inhibitory concentration (IC50) in [5] and in [8] was 79 nM in each case. In data set [6], the selectivity ratio was above 25. Further, the CC50 at 48 h in data set [7] and in data set [9] was above 100000 nM each time. In addition, the inhibition with West Nile virus [10] came out at 98%.
Take `N=C(N)NCCC[C@H](NC(=O)c1nccs1)C(=O)N[C@@H](CCCCN)C(=O)N[C@@H](C(N)=O)c1ccc(OCc2ccc(C(F)(F)F)cc2)cc1`: the EC50 in the data set with West Nile virus [1] was found to be 23400 nM; in the data set with dengue virus type 2 [4], 20400 nM. Moreover, the Retention_time in data set [2] is given as 3.11 min. Also, the inhibition result (in [3]; at Trypsin (Homo sapiens)) was “inactive” in each case. Moreover, the inhibition entry in the data set on West Nile virus [11], in the data set on West Nile virus [12], in the data set on dengue virus type 2 [13] and in the data set on dengue virus type 2 [14] was “Active” throughout. Besides, the IC50 is 50 nM in data set [5] and 18 nM in data set [8]. Moreover, the values for the inhibition constant (Ki) in data set [5] and in data set [8] were 39 nM and 12 nM, respectively. Moreover, the CC50 at 48 h in data set [7] and in [9] was above 100000 nM each time. In data set [15], this molecule came in with a half-life of 0.75 h. Besides, the inhibition with West Nile virus [10] was 100%.
In the case of `COc1cccc(COc2ccc([C@@H](NC(=O)[C@H](CCCCN)NC(=O)[C@H](CCCNC(=N)N)NC(=O)c3ccc(-c4cccs4)s3)C(N)=O)cc2)c1`, the EC50 with West Nile virus [1] amounted to 15600 nM; in the data set with dengue virus type 2 [4], 3420 nM. Besides, the Retention_time in data set [2] came to 3.28 min. For the same molecule, the inhibition entry (in [3]; at Trypsin (Homo sapiens)) was “inactive” in each case. Besides, the permeability in [16] was 1.15%. In addition, the values for the selectivity ratio in [17] and in [6] were above 7 and above 25, respectively. Besides, the values for the IC50 in [5] and in data set [8] were 557 nM and 176 nM, respectively. For the same molecule, the inhibition entry in the data set on West Nile virus [12] and with dengue virus type 2 [14] was “Active” throughout. Further, the “Ratio EC50” value is reported as 25 in the data set on dengue virus type 2 [18] and 7 in the data set with West Nile virus [20]. The CC50 at 48 h in data set [7] and in data set [9] was above 100000 nM in each case. For the same molecule, the Papp at 5 h in data set [19] was 0.65 ×10⁻⁶ cm/s. In data set [15], this molecule showed a half-life of 2.92 h. The inhibition with West Nile virus [10] was found to be 100%.
In [2], `N=C(N)NCCC[C@H](NC(=O)c1ccccc1)C(=O)N[C@@H](CCCCN)C(=O)N[C@@H](C(N)=O)c1ccc(OCc2ccccc2)cc1` gave a Retention_time of 2.83 min. Also, the inhibition in data set [3] is below 30%; with dengue virus type 2 [21] it was 100%; with West Nile virus [10] it was 101%. In the data set with dengue virus type 2 [4], this molecule registered an EC50 of 7940 nM. Also, the results for the IC50 in data set [5] and in data set [8] were 728 nM and 367 nM, respectively. Besides, the inhibition constant (Ki) in data set [5] is 536 nM; in data set [8] it was 307 nM. In addition, the values for the fold change (FC) with West Nile virus [22] and with dengue virus type 2 [23] were 80 and 9, respectively. Further, the inhibition entry at Trypsin (Homo sapiens) is “inactive”. Moreover, in data set [7], the CC50 at 48 h was above 100000 nM.
